Measurements as given in ChEMBL document CHEMBL3758104, “Reinvestigating Old Pharmacophores: Are 4-Aminoquinolines and Tetraoxanes Potential Two-Stage Antimalarials?” (J Med Chem, 2016).
The source made the active and inactive calls. The calls are words filed in the database; no cut-off is given here.

Assays:
Plasmodium falciparum = assay: Antimalarial activity against 4th to 5th gametocyte stage of Plasmodium falciparum 3D7elo1-pfs16-CBG99 assessed as inhibition of gametocyte viability by luciferase reporter gene assay; assay type: functional, organism-based
Procedure, shortened: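 Stage IV–V gametocytes of luciferase-expressing 3D7elo1-pfs16-CBG99 strain (CBG99 under pfs16 promoter); luciferase activity as viability read-out. Viability = 100×(treated−blank)/(untreated−blank), blank = 100 nM epoxomicin-treated sample. Epoxomicin and dihydroartemisinin as positive controls. IC50 from nonlinear regression of dose–response; mean of three experiments in duplicate.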

Mus musculus [1] = assay: Toxicity in Plasmodium berghei ANKA infected C57Bl6 mouse at 80 mg/kg/day, po administered for 3 days measured 2 times a day for 31 days; assay type: organism-based; conditions: in vivo, 744 h
Mus musculus [2] = assay: Toxicity in Plasmodium berghei ANKA infected C57Bl6 mouse at 160 mg/kg/day, po administered for 3 days measured 2 times a day for 31 days; assay type: organism-based; conditions: in vivo, 744 h
Plasmodium berghei [3] = assay: Antimalarial activity against Plasmodium berghei ANKA infected in C57Bl6 mouse at 80 mg/kg/day, po measured on day 3 to 5 by Thompson test; assay type: functional
Plasmodium berghei [4] = assay: Antimalarial activity against Plasmodium berghei ANKA infected in C57Bl6 mouse assessed as increase in survival rate at 80 mg/kg/day, po administered for day 3 to 5 by Thompson test; assay type: functional, organism-based
Procedure, shortened: (§1)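 Modified Thompson test: C57Bl6 female mice inoculated intraperitoneally on day 0 with 1×10^6 P. berghei ANKA-infected erythrocytes; compound suspended in 0.5% hydroxyethylcellulose–0.1% Tween 80, given orally once daily on days 3, 4 and 5 post infection. Parasitemia by Giemsa-stained thin tail-blood smears on days 0, 3, 6, 10, 13, 17, 20, 24, 27, 31. Cure = survival without parasitemia to day 31.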

Plasmodium berghei [5] = assay: Antimalarial activity against Plasmodium berghei ANKA infected in C57Bl6 mouse assessed as increase in cure rate at 80 mg/kg/day, po administered for day 3 to 5 by Thompson test; assay type: functional, organism-based; procedure, shortened: as §1
Plasmodium berghei [6] = assay: Antimalarial activity against sporozoite stage of Plasmodium berghei infected in human Huh7 cells assessed as remaining parasite infection at 10 uM pre-incubated for 24 hrs followed by parasite infection measured after 48 hrs by bioluminescence assay; conditions: Huh-7

CC[C@H](C)[C@H](NC(=O)[C@H]([C@@H](C)CC)N(C)C(C)=O)C(=O)N[C@H](C(=O)N[C@@H](CC(C)C)C(=O)[C@@]1(C)CO1)[C@@H](C)O [EPOXOMYCIN]
IC50 (Plasmodium falciparum): 11.8 nM

Fc1ccc2scc(CNCCCNc3ccnc4cc(Cl)ccc34)c2c1
Activity (Mus musculus [1]): Non-toxic
Activity (Mus musculus [2]): Toxic
MST (Plasmodium berghei [3]): 14 days
Activity (Plasmodium berghei [4]): inactive
Activity (Plasmodium berghei [5]): inactive

COc1cc(NC(C)CCCN)c2ncccc2c1 (configuration not stated) [PRIMAQUINE]
% infection at 10 µM (Plasmodium berghei [6]): 62%
